≈ marks a conversion by molar mass, not a printed value. Calls of active or inactive are those of the source. The calls are words filed in the database; no cut-off is given here.
Assays:
Candida albicans [1] = experiment: Antifungal activity against Candida albicans ATCC 90028 by CLSI protocol based broth microdilution method; type: functional
Procedure, shortened: (§1)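 Clinical isolates and control strain subcultured at least twice on TSA, 37 °C, 48 h. MICs by CLSI M27-A3 broth microdilution; compounds dissolved in DMSO to 2000 μg mL–1 stock. Fluconazole positive control, culture, media and DMSO vehicle controls in each run. Duplicate experiments; MIC in μg mL–1.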

Candida albicans [2] = experiment: Antifungal activity against fluconazole susceptible Candida albicans 004B1 by CLSI protocol based broth microdilution method; type: functional; procedure, shortened: as §1
Candida albicans [3] = experiment: Inhibition of ergosterol biosynthesis in fluconazole susceptible Candida albicans ATCC 90028 at 8 ug/ml relative to control; type: functional
Procedure, shortened: (§2)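 Total sterols quantified by alcoholic KOH extraction in cells grown in 50 ml TSB with compounds at MIC and ½ MIC; untreated and 8 μg mL–1 fluconazole controls. Spectral scan; ergosterol content from A281.5 and A230 absorbances, dilution factor and pellet weight, correcting for 24(28) DHE.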

Candida albicans [4] = experiment: Antifungal activity against fluconazole susceptible Candida albicans 0072gr by CLSI protocol based broth microdilution method; type: functional; procedure, shortened: as §1
Candida albicans [5] = experiment: Up regulation of ERG11 gene expression in fluconazole resistant Candida albicans A171 at 8 ug/ml after 2 hrs by qRT PCR analysis; type: functional, organism-based
Procedure, shortened: (§3)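 Cells exposed 2 h to test agents at MIC. Total RNA isolated, cDNA synthesized, qPCR for ERG11 with ACT1 as endogenous control. Triplicate independent experiments, reported as mean ± standard deviation.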

Candida albicans [6] = experiment: Antifungal activity against fluconazole susceptible Candida albicans 0079gr by CLSI protocol based broth microdilution method; type: functional; procedure, shortened: as §1
Candida albicans [7] = experiment: Inhibition of ergosterol biosynthesis in fluconazole resistant Candida albicans A171 at 8 ug/ml relative to control; type: functional; procedure, shortened: as §2
Candida albicans [8] = experiment: Antifungal activity against fluconazole susceptible Candida albicans 004gr by CLSI protocol based broth microdilution method; type: functional; procedure, shortened: as §1
Candida albicans [9] = experiment: Antifungal activity against fluconazole susceptible Candida albicans 002B1 by CLSI protocol based broth microdilution method; type: functional; procedure, shortened: as §1
Candida albicans [10] = experiment: Antifungal activity against fluconazole resistant Candida albicans 167-2 by CLSI protocol based broth microdilution method; type: functional
Procedure, shortened: (§4)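 Broth microdilution per CLSI M27-A3 against clinical C. albicans isolates. Strains sub-cultured at least twice on Tryptone Soya Agar, 37 °C, 48 h. Compounds dissolved in DMSO at 2000 μg mL–1 stock. Fluconazole positive control, plus culture, media and vehicle controls. Run in duplicate; MIC in μg mL–1.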

Candida albicans [11] = experiment: Antifungal activity against fluconazole resistant Candida albicans A171 by CLSI protocol based broth microdilution method; type: functional; procedure, shortened: as §4
Candida albicans [12] = experiment: Down regulation of ERG11 gene expression in fluconazole susceptible Candida albicans ATCC 90028 at 8 ug/ml after 2 hrs by qRT PCR analysis; type: functional, organism-based; procedure, shortened: as §3
Candida albicans [13] = experiment: Antifungal activity against fluconazole susceptible Candida albicans 003gr by CLSI protocol based broth microdilution method; type: functional; procedure, shortened: as §1
Candida albicans [14] = experiment: Antifungal activity against fluconazole resistant Candida albicans 167-1 by CLSI protocol based broth microdilution method; type: functional; procedure, shortened: as §4
Candida albicans [15] = experiment: Inhibition of ABC efflux pumps in fluconazole resistant Candida albicans 167-1 assessed as reduction in energy-dependent rhodamine 6G efflux in presence of 0.1 M glucose after 25 mins […] relative to control
Candida albicans [16] = experiment: Inhibition of ABC efflux pumps in fluconazole susceptible Candida albicans 004B1 assessed as reduction in energy-dependent rhodamine 6G efflux in presence of 0.1 M glucose after 25 mins by fluorescence assay relative to control
Procedure, shortened: (§5)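 Cells grown in TSB at 37 °C for 8 h, washed, resuspended in glucose-free PBS at 1 × 10^8 cells. De-energized 45 min with 5 mM deoxyglucose plus 5 mM dinitrophenol. […] Washed, sampled 5–25 min, then 0.1 M glucose added. Absorbance 527 nm, R6G from standard curve.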

Candida albicans [17] = experiment: Inhibition of ABC efflux pumps in fluconazole susceptible Candida albicans 002B1 assessed as reduction in energy-dependent rhodamine 6G efflux in presence of 0.1 M glucose after 25 mins […] relative to control
Candida albicans [18] = experiment: Antifungal activity against fluconazole resistant Candida albicans 167-2 in presence of fluconazole by CLSI protocol based broth microdilution method; type: functional
Procedure, shortened: (§6)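 Checkerboard-style combination with fluconazole at a 1 : 1 ratio, over concentrations 2–4 fold below each agent's MIC alone, by CLSI broth microdilution. Fractional inhibitory concentration index calculated and interpreted as synergy (<0.5), additive (0.5–1), indifferent or antagonistic.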

Candida albicans [19] = experiment: Inhibition of ABC efflux pumps in fluconazole resistant Candida albicans A171 assessed as reduction in energy-dependent rhodamine 6G efflux in presence of 0.1 M glucose after 25 mins by fluorescence assay relative to control; procedure, shortened: as §5
Candida albicans [20] = experiment: Antifungal activity against fluconazole susceptible Candida albicans 0072gr in presence of fluconazole by CLSI protocol based broth microdilution method; type: functional
Candida albicans [21] = experiment: Down regulation of ERG11 gene expression in fluconazole susceptible Candida albicans ATCC 90028 at MIC after 2 hrs by qRT PCR analysis relative to control; type: functional
Procedure, shortened: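 Cells exposed to compound at MIC for 2 h; total RNA isolated, cDNA synthesised, ERG11 measured by real-time qPCR with ACT1 as endogenous control. Triplicate independent experiments; mean ± standard deviation.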

Candida albicans [22] = experiment: Inhibition of ABC efflux pumps in fluconazole susceptible Candida albicans 004gr assessed as reduction in energy-dependent rhodamine 6G efflux in presence of 0.1 M glucose after 25 mins by fluorescence assay relative to control; procedure, shortened: as §5
Candida albicans [23] = experiment: Inhibition of ergosterol biosynthesis in fluconazole susceptible Candida albicans ATCC 90028 at 0.5 to 1 times MIC relative to control; type: functional
Procedure, shortened: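 ATCC90028 grown in 50 ml TSB with MIC and ½ MIC of compound; untreated and 8 μg mL–1 fluconazole controls. Sterols extracted by alcoholic KOH method and spectrophotometrically scanned; ergosterol % calculated from A281.5 and A230 (E values 290 and 518) with dilution factor, per pellet weight.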

Candida albicans [24] = experiment: Inhibition of ABC efflux pumps in fluconazole resistant Candida albicans 167-2 assessed as reduction in energy-dependent rhodamine 6G efflux in presence of 0.1 M glucose after 25 mins […] relative to control
Candida albicans [25] = experiment: Antifungal activity against fluconazole susceptible Candida albicans 004gr in presence of fluconazole by CLSI protocol based broth microdilution method; type: functional
Candida albicans [26] = experiment: Inhibition of ABC efflux pumps in fluconazole susceptible Candida albicans 003gr assessed as reduction in energy-dependent rhodamine 6G efflux in presence of 0.1 M glucose after 25 mins […] relative to control
Candida albicans [27] = experiment: Inhibition of ergosterol biosynthesis in fluconazole resistant Candida albicans A171 at 0.5 to 1 times MIC relative to control; type: functional; procedure, shortened: as §2
Candida albicans [28] = experiment: Down regulation of ERG11 gene expression in fluconazole resistant Candida albicans A171 at MIC after 2 hrs by qRT PCR analysis relative to control; type: functional; procedure, shortened: as §3
Candida albicans [29] = experiment: Antifungal activity against fluconazole susceptible Candida albicans 0079gr in presence of fluconazole by CLSI protocol based broth microdilution method; type: functional
Candida albicans [30] = experiment: Inhibition of ABC efflux pumps in fluconazole susceptible Candida albicans 0072gr assessed as reduction in energy-dependent rhodamine 6G efflux in presence of 0.1 M glucose after 25 mins […] relative to control
Candida albicans [31] = experiment: Antifungal activity against fluconazole susceptible Candida albicans 002B1 in presence of fluconazole by CLSI protocol based broth microdilution method; type: functional
Candida albicans [32] = experiment: Antifungal activity against Candida albicans ATCC 90028 in presence of fluconazole by CLSI protocol based broth microdilution method; type: functional
Candida albicans [33] = experiment: Inhibition of ABC efflux pumps in fluconazole susceptible Candida albicans 0079gr assessed as reduction in energy-dependent rhodamine 6G efflux in presence of 0.1 M glucose after 25 mins by fluorescence assay relative to control; procedure, shortened: as §5
Candida albicans [34] = experiment: Antifungal activity against fluconazole resistant Candida albicans A171 in presence of fluconazole by CLSI protocol based broth microdilution method; type: functional; procedure, shortened: as §6
Candida albicans [35] = experiment: Antifungal activity against fluconazole resistant Candida albicans 167-1 in presence of fluconazole by CLSI protocol based broth microdilution method; type: functional; procedure, shortened: as §6
Candida albicans [36] = experiment: Antifungal activity against fluconazole susceptible Candida albicans 003gr in presence of fluconazole by CLSI protocol based broth microdilution method; type: functional
Candida albicans [37] = experiment: Antifungal activity against fluconazole susceptible Candida albicans 004B1 in presence of fluconazole by CLSI protocol based broth microdilution method; type: functional

SMILES: OC(Cn1cncn1)(Cn1cncn1)c1ccc(F)cc1F [FLUCONAZOLE]
- MIC (Candida albicans [1]): 2 to 8 µg/mL (≈ 6.53 to 26.1 µM)
- MIC (Candida albicans [2]): 2 to 8 µg/mL (≈ 6.53 to 26.1 µM)
- inhibition at 8 µg/mL (Candida albicans [3]): 100%
- MIC (Candida albicans [4]): 2 to 8 µg/mL (≈ 6.53 to 26.1 µM)
- Activity (Candida albicans [5]): inactive
- MIC (Candida albicans [6]): 2 to 8 µg/mL (≈ 6.53 to 26.1 µM)
- inhibition at 8 µg/mL (Candida albicans [7]): 11%
- MIC (Candida albicans [8]): 2 to 8 µg/mL (≈ 6.53 to 26.1 µM)
- MIC (Candida albicans [9]): 2 to 8 µg/mL (≈ 6.53 to 26.1 µM)
- MIC (Candida albicans [10]): 125 to 500 µg/mL (≈ 408 to 1630 µM)
- MIC (Candida albicans [11]): 125 to 500 µg/mL (≈ 408 to 1630 µM)
- inhibition (Candida albicans [12]): Active
- MIC (Candida albicans [13]): 2 to 8 µg/mL (≈ 6.53 to 26.1 µM)
- MIC (Candida albicans [14]): 125 to 500 µg/mL (≈ 408 to 1630 µM)

SMILES: NC(=S)N1N=C(c2ccccc2)CC1c1ccc(C2CC(c3ccccc3)=NN2C(N)=S)cc1 (configuration not stated)
- inhibition (Candida albicans [15]): < 20%
- inhibition (Candida albicans [16]): < 20%
- inhibition (Candida albicans [17]): < 20%
- fractional inhibitory concentration index (FICI) (Candida albicans [18]): 0.372 - 1.5
- MIC (Candida albicans [1]): 8 to 125 µg/mL (≈ 16.5 to 258 µM)
- inhibition (Candida albicans [19]): < 20%
- MIC (Candida albicans [2]): 8 to 125 µg/mL (≈ 16.5 to 258 µM)
- fractional inhibitory concentration index (FICI) (Candida albicans [20]): 0.53 - 2.19
- fold change (FC) (Candida albicans [21]): 1.5 - 13
- inhibition (Candida albicans [22]): < 20%
- inhibition (INH) (Candida albicans [23]): 66 - 99%
- MIC (Candida albicans [4]): 8 to 125 µg/mL (≈ 16.5 to 258 µM)
- inhibition (Candida albicans [24]): < 20%
- fractional inhibitory concentration index (FICI) (Candida albicans [25]): 0.53 - 2.19
- inhibition (Candida albicans [26]): < 20%
- inhibition (INH) (Candida albicans [27]): 49 - 94%
- MIC (Candida albicans [6]): 8 to 125 µg/mL (≈ 16.5 to 258 µM)
- MIC (Candida albicans [8]): 8 to 125 µg/mL (≈ 16.5 to 258 µM)
- MIC (Candida albicans [9]): 8 to 125 µg/mL (≈ 16.5 to 258 µM)
- fold change (FC) (Candida albicans [28]): 1.25 - 10
- fractional inhibitory concentration index (FICI) (Candida albicans [29]): 0.53 - 2.19
- inhibition (Candida albicans [30]): < 20%
- fractional inhibitory concentration index (FICI) (Candida albicans [31]): 0.53 - 2.19
- fractional inhibitory concentration index (FICI) (Candida albicans [32]): 0.53 - 2.19
- MIC (Candida albicans [10]): 125 to 500 µg/mL (≈ 258 to 1030 µM)
- MIC (Candida albicans [11]): 125 to 500 µg/mL (≈ 258 to 1030 µM)
- inhibition (Candida albicans [33]): < 20%
- fractional inhibitory concentration index (FICI) (Candida albicans [34]): 0.372 - 1.5
- fractional inhibitory concentration index (FICI) (Candida albicans [35]): 0.372 - 1.5
- fractional inhibitory concentration index (FICI) (Candida albicans [36]): 0.53 - 2.19
- fractional inhibitory concentration index (FICI) (Candida albicans [37]): 0.53 - 2.19
- MIC (Candida albicans [13]): 8 to 125 µg/mL (≈ 16.5 to 258 µM)
- MIC (Candida albicans [14]): 125 to 500 µg/mL (≈ 258 to 1030 µM)
